Test results: ChEMBL document CHEMBL1128459, “Characterization of potent and selective antagonists at postsynaptic 5-HT1A receptors in a series of N4-substituted arylpiperazines” (J Med Chem, 1995)

Tests used:
[1] = tested on: Rattus norvegicus; experiment: Minimum effective antagonist dose administered subcutaneously; format: functional; settings: sc, read-out: MED
Outline: (§1)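 Male Wistar rats (200-220 g) had rectal temperature taken, then received the test drug sc in distilled water (1.0 mL/kg). After 30 min they got 8-OH-DPAT 0.16 mg/kg sc, and temperature was remeasured 30 min later. Change from basal was scored.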

[2] = biological target: T1, Adrenergic receptor alpha-1 (Rattus norvegicus, UniProt P15823+P23944+P43140); experiment: In vitro binding affinity towards Alpha-1 adrenergic receptor in rat cortex was determined using [3H]prazosin as radioligand
T1 sequence (P15823 whole entry): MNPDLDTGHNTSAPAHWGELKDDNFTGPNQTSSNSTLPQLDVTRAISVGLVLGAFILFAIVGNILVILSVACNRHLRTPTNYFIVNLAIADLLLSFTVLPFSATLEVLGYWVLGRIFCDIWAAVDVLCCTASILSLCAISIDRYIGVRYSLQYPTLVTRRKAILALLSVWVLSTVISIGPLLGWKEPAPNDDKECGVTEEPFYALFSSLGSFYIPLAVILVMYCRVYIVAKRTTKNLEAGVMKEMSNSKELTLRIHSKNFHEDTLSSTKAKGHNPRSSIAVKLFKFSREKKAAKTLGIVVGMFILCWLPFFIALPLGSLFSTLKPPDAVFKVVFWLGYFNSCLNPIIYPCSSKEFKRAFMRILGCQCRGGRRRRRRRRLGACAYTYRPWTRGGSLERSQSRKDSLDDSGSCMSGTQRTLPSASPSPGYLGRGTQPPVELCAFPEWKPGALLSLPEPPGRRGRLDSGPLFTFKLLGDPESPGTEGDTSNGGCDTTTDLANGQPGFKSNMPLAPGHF
T1 sequence (P23944 whole entry): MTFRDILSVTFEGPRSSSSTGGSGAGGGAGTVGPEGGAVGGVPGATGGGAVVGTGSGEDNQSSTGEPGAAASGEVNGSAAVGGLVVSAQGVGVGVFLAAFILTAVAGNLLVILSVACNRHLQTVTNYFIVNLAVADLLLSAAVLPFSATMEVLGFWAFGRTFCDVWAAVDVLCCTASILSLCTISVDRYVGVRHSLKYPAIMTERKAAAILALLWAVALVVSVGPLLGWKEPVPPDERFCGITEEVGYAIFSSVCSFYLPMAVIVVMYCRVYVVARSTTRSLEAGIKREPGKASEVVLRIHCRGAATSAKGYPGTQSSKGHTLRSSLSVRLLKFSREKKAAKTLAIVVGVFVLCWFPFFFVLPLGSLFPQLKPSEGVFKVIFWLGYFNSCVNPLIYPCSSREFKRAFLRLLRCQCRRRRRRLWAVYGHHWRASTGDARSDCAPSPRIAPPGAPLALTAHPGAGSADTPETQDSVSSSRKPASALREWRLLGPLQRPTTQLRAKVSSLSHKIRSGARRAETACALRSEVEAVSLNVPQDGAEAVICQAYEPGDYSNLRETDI
T1 sequence (P43140 whole entry): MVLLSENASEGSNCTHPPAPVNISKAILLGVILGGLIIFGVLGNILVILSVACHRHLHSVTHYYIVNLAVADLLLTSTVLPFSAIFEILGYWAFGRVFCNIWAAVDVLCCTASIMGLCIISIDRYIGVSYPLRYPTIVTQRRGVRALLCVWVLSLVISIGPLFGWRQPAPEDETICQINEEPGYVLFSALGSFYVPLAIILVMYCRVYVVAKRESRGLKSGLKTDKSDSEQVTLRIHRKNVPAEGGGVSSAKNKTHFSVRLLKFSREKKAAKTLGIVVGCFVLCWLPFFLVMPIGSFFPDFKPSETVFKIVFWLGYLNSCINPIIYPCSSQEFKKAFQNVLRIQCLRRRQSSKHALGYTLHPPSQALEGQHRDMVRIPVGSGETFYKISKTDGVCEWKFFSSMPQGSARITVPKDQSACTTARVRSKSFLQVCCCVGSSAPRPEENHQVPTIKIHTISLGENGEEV
Outline: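 Rat frontal cortex membranes (1/80 wt/vol), no preincubation, in 50 mM Tris pH 7.6 with 4 mM CaCl2 and 0.1% ascorbic acid. Ligand 0.2 nM [3H]prazosin, with phentolamine for nonspecific binding. Incubation 60 min at 25 °C, then filtration. IC50 obtained by regression and converted to pKi with radioligand Kd from saturation experiments.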

[3] = species on record: Rattus norvegicus; experiment: Maximum antagonist effect (% effect) expressed relative to 8-hydroxy-DPAT (100%); format: functional
Outline: (§2)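 In the rat rectal-temperature model (sc dosing, 8-OH-DPAT 0.16 mg/kg sc for antagonism), the maximal percentage of induced hypothermia (agonist) and of block of 8-OH-DPAT hypothermia (antagonist) was recorded. Each value is given with the dose at which it was reached.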

[4] = biological target: D(2) dopamine receptor (Rattus norvegicus) (UniProt P61169)
[5] = biological target: Serotonin 1a (5-HT1a) receptor/Adrenergic receptor alpha-1 (Rattus norvegicus) (UniProt P15823+P23944+P43140+P19327); experiment: Ki ratio measured as the Ki values of alpha-1 adrenergic receptor to that of 5-hydroxytryptamine 1A receptor; format: protein assay
[6] = biological target: 5-hydroxytryptamine receptor 1B (Rattus norvegicus, UniProt P28564); experiment: Binding affinity at 5-hydroxytryptamine 1B receptor
Outline: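 Rat frontal cortex membranes (1/40 wt/vol) were homogenized in 50 mM Tris pH 7.7 with pargyline, 4 mM CaCl2 and 0.1% ascorbic acid, then preincubated for 30 min at 37 °C. Labelled with 2.0 nM [3H]-5-HT, with 100 nM 8-OH-DPAT and 100 nM mesulergine masking 5-HT1A/5-HT2A sites; 5-CT defined nonspecific binding.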

[7] = tested on: Rattus norvegicus; experiment: Minimum effective agonist dose administered subcutaneously; format: functional; settings: sc, read-out: MED
Outline: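 Male Wistar rats (200-220 g) were given the test drug alone sc in water (1.0 mL/kg), with vehicle reinjected at 30 min. Rectal temperature change from basal was measured 60 min after the first injection. MED for hypothermia was set against vehicle by ANOVA with Dunnett's test, P < 0.05.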

[8] = Ratio of MED (agonist) to that of MED (antagonist) values.; format: functional
Outline: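 The MED for inducing hypothermia alone was divided by the MED for blocking 8-OH-DPAT (0.16 mg/kg sc) hypothermia. Both MEDs came from sc dosing in male Wistar rats and were tested against vehicle by ANOVA with Dunnett's test, P < 0.05.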

[9] = tested on: Rattus norvegicus; experiment: Compound after subcutaneous administration was evaluated for antagonist activity against hypothermia induced by 8-hydroxy -DPAT in rat; format: functional; settings: sc, read-out: ID50 (the source's name); outline: as §1
[10] = species on record: Rattus norvegicus; experiment: Maximum agonist effect (% effect) expressed relative to 8-hydroxy-DPAT (100%); format: functional; outline: as §2
[11] = biological target: T2, D(2) dopamine receptor (Rattus norvegicus, UniProt P61169); experiment: In vitro binding affinity towards Dopamine receptor D2 in rat striatum was determined using [3H]-spiperone as radioligand; format: tissue-based
Outline: (§3)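 Rat striatal membranes (1/300 wt/vol), no preincubation, in 50 mM Tris pH 7.4 with CaCl2, ascorbic acid, 5 mM KCl, 1 mM MgCl2 and 120 mM NaCl. Ligand 0.2 nM [3H]spiperone, with 100 nM ketanserin masking 5-HT2A sites; raclopride defined nonspecific binding. Incubation 30 min at 37 °C, then filtration. pKi derived from regression-based IC50.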

[12] = biological target: D(2) dopamine receptor (Rattus norvegicus) (UniProt P61169); experiment: Inhibitory activity against methyl-phenidate-induced gnawing at dopamine receptor D2 in rat
Outline: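 Male Wistar rats (200-220 g) received the test drug sc in water (1.0 mL/kg), then methylphenidate 40.0 mg/kg ip 30 min later. Observation began 30 min after that. Gnawing bouts were counted in 10 s per minute (maximum 10) by a blinded observer.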

[13] = biological target: T3, 5-hydroxytryptamine receptor 1A (Rattus norvegicus, UniProt P19327); experiment: Binding affinity at 5-hydroxytryptamine 1A receptor
T3 sequence (P19327 whole entry): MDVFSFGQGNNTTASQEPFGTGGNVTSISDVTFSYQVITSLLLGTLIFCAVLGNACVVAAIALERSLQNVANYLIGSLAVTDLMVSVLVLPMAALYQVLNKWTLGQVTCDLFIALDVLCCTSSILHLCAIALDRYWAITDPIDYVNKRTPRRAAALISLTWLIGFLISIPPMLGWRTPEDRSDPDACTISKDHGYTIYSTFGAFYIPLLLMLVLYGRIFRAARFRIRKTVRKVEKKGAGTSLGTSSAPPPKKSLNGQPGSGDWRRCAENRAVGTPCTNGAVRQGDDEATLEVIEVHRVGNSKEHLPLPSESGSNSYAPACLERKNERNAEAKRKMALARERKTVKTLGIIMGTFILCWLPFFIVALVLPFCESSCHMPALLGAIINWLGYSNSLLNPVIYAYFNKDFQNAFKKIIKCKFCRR
Outline: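 Rat hippocampal membranes (1/100 wt/vol) in 50 mM Tris pH 7.7 with 4 mM CaCl2, 0.1% ascorbic acid and pargyline. Membranes were spun at 25000g, preincubated 30 min at 37 °C and respun, then incubated with 0.4 nM [3H]-8-OH-DPAT for 30 min at 25 °C. 5-HT defined nonspecific binding, and samples were filtered on PEI-soaked GF/B. IC50 came from regression; pKi = −log[IC50/(1+[L]/Kd)].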

[14] = biological target: 5-hydroxytryptamine receptor 1A (Rattus norvegicus) (UniProt P19327); experiment: Ki ratio measured as the Ki values of dopamine receptor to that of 5-hydroxytryptamine 1A receptor
[15] = biological target: T2, D(2) dopamine receptor; experiment: In vitro binding affinity towards dopamine D2 receptor in rat striatum was determined using [3H]-spiperone as radioligand; format: tissue-based; outline: as §3
[16] = biological target: T2, D(2) dopamine receptor; experiment: In vitro binding affinity towards Dopamine receptor D2 in rat striatum was determined using [3H]spiperone as radioligand; format: tissue-based; outline: as §3

Sequence of D(2) dopamine receptor (Rattus norvegicus) (P61169 whole entry): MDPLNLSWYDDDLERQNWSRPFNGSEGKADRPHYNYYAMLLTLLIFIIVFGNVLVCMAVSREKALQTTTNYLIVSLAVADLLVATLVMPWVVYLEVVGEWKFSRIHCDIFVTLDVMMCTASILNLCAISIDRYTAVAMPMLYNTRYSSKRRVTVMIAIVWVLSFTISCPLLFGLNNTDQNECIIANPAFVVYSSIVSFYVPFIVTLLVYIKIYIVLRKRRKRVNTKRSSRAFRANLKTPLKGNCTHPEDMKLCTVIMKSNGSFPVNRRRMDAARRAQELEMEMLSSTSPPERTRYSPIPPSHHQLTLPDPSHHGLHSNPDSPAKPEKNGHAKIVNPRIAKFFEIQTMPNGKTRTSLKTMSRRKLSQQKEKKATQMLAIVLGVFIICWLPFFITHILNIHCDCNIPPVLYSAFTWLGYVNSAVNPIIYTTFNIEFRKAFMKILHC
T2 sequence (P61169 whole entry): as above
Sequence of 5-hydroxytryptamine receptor 1B (P28564 whole entry): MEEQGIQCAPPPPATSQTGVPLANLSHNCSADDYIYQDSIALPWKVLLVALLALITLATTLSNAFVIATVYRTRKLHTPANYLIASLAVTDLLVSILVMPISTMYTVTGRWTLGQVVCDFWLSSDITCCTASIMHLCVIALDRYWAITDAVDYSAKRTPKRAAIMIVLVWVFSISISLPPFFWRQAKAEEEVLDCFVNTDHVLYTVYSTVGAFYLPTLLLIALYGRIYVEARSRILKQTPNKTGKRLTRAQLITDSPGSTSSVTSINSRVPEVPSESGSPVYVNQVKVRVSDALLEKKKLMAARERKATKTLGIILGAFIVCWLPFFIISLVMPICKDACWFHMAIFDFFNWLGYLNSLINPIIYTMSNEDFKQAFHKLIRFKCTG

Compound	minimal effective dose [1]	Log Ki [2]	Max effect [3]	ID50 [4]	Ki ratio [5]	Ki [6]	minimal effective dose [7]	Ratio [8]	ED50 [9]	Max effect [10]	Ki [11]	ID50 [12]	Ki [13]	Ki ratio [14]	Ki [15]	Ki [16]
c1ccc2c(c1)CC(N1CCN(c3cccc4c3OCCO4)CC1)C2	0.63 mg/kg	-6.84	95%	> 40 mg/kg	81	1780 nM	20 mg/kg	31.7	1.4 mg/kg	46%	347 nM	–	–	–	–	–
c1ccc2c(c1)CC2CCCN1CCN(c2cccc3ccoc23)CC1 (stereo not given)	2.5 mg/kg	–	47%	–	–	1410 nM	10 mg/kg	4	2.5 mg/kg	46%	–	40 mg/kg	2.82 nM	–	–	–
c1ccc2c(c1)CCC2CN1CCN(c2cccc3c2OCCO3)CC1 (stereo not given)	0.63 mg/kg	-7.75	63%	> 40 mg/kg	18.6	200 nM	10 mg/kg	15.8	1.32 mg/kg	43%	41.7 nM	–	1.74 nM	43.6	–	–
Clc1cccc2c1CC2CCN1CCN(c2cccc3c2OCCO3)CC1 (stereo not given)	1.25 mg/kg	-7.19	96%	> 40 mg/kg	28.8	708 nM	40 mg/kg	32	1.13 mg/kg	52%	–	–	2.24 nM	–	60.3 nM	–
c1ccc2c(c1)CC2CCN1CCN(c2cccc3ccoc23)CC1 (stereo not given)	1.25 mg/kg	–	91%	–	–	1510 nM	> 40 mg/kg	> 32	1.12 mg/kg	21%	–	> 40 mg/kg	1.41 nM	–	–	–
c1ccc2c(c1)CC2CCN1CCN(c2cccc3c2OCCO3)CC1 (stereo not given)	1.25 mg/kg	-7.66	76%	> 40 mg/kg	35.4	–	40 mg/kg	32	0.65 mg/kg	32%	49 nM	–	0.589 nM	–	–	–
COc1ccccc1N1CCN(C[C@@H](C(=O)NC(C)(C)C)c2ccccc2)CC1	2.5 mg/kg	-5.94	73%	> 40 mg/kg	35.6	> 10000 nM	40 mg/kg	16	2.45 mg/kg	50%	389 nM	–	–	–	–	–
COc1ccccc1N1CCN(CCCCN2C(=O)c3ccccc3C2=O)CC1 [NAN-190]	0.63 mg/kg	–	56%	10 mg/kg	–	–	5 mg/kg	–	97 mg/kg	100%	–	–	–	–	–	31.6 nM
c1ccc2c(c1)CC(N1CCN(c3cccc4c3OCCCO4)CC1)C2	5 mg/kg	-6.68	51%	> 40 mg/kg	55	1410 nM	10 mg/kg	2	5.18 mg/kg	72%	–	–	–	–	–	195 nM
c1ccc2c(c1)CCC2CCN1CCN(c2cccc3c2OCCO3)CC1 (stereo not given)	0.63 mg/kg	–	94%	–	–	–	> 40 mg/kg	> 63.5	1.29 mg/kg	19%	–	> 40 mg/kg	1.58 nM	–	–	–
c1ccc2c(c1)CC2CCCCN1CCN(c2cccc3c2OCCO3)CC1 (stereo not given)	5 mg/kg	-7.56	88%	> 40 mg/kg	17.8	631 nM	> 10 mg/kg	> 2	1.43 mg/kg	0%	–	–	1.29 nM	12.5	–	19.5 nM
